Source: ChEMBL document CHEMBL5058577, “EUbOPEN Chemogenomics Library 2 (Multiplex)” (2022)

Test system: Fibroblast
Assay: Multiplex assay against human fibroblast
Assay type: toxicity, cell-based
In short: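 Values for tubulin, mitochondrial-mass and membrane-permeability phenotypes are per cents of cells with healthy nuclei. These cells were identified by CellPathfinder machine-learning gating of live cells that had been stained at seeding with Hoechst33342, BioTracker Green Microtubule Cytoskeleton Dye, MitoTracker Red and Annexin V Alexa Fluor 680 and imaged on a CQ1 microscope at 37°C and 5% CO2 after compound addition. The gating first set Hoechst high-intensity objects apart from normal cells, then split normal cells into healthy, pyknosed or fragmented nuclei, and pyknosed cells into mitotic or apoptotic.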

[1] = 12 h, 1 µM, compound concentration 1 uM, replicate 1
[2] = 12 h, 1 µM, compound concentration 1 uM, replicate 2
[3] = 12 h, 10 µM, compound concentration 10 uM, replicate 1
[4] = 12 h, 10 µM, compound concentration 10 uM, replicate 2
[5] = 24 h, 1 µM, compound concentration 1 uM, replicate 1
[6] = 24 h, 1 µM, compound concentration 1 uM, replicate 2
[7] = 24 h, 10 µM, compound concentration 10 uM, replicate 1
[8] = 24 h, 10 µM, compound concentration 10 uM, replicate 2
[9] = 48 h, 1 µM, compound concentration 1 uM, replicate 1
[10] = 48 h, 1 µM, compound concentration 1 uM, replicate 2
[11] = 48 h, 10 µM, compound concentration 10 uM, replicate 1
[12] = 48 h, 10 µM, compound concentration 10 uM, replicate 2

With `Cc1noc(-c2ccc(-c3ccc(CC(=O)O)cc3)cc2)c1NC(=O)O[C@H](C)c1ccccc1Cl` the “Population Apoptotic (%)” value [1] was 22%, the “Population Fragmented Nuclei (%)” value [1] was 14% and the “Population Healthy Nuclei (%)” value [1] was 77%. The “Population Hoechst High Intensity Objects (%)” value [1] was 0%, the “Population Membrane Permeable-Phenotype (%)” value [1] was 0% and the “Population Mitochondria Different-Phenotype (%)” value [1] was 1%. For the same compound, the “Population Mitotic Cells (%)” value [1] was 77%, the “Population Normal (%)” value [1] was 100% and the “Population Pyknosed Nuclei (%)” value [1] was 8%. For the same compound, the “Population Tubulin-Different-Phenotype (%)” value [1] was 10%, the “Total Cell Count” value [1] was 106 and the “Population Apoptotic (%)” value [2] was 58%. For the same compound, the “Population Fragmented Nuclei (%)” value [2] was 21%, the “Population Healthy Nuclei (%)” value [2] was 60% and the “Population Hoechst High Intensity Objects (%)” value [2] was 5%. The “Population Membrane Permeable-Phenotype (%)” value [2] was 5%, the “Population Mitochondria Different-Phenotype (%)” value [2] was 2% and the “Population Mitotic Cells (%)” value [2] was 41%. The “Population Normal (%)” value [2] was 95%, the “Population Pyknosed Nuclei (%)” value [2] was 18% and the “Population Tubulin-Different-Phenotype (%)” value [2] was 26%. For the same compound, the “Total Cell Count” value [2] was 140, the “Population Apoptotic (%)” value [3] was 40% and the “Population Fragmented Nuclei (%)” value [3] was 20%. The “Population Healthy Nuclei (%)” value [3] was 62%, the “Population Hoechst High Intensity Objects (%)” value [3] was 1% and the “Population Membrane Permeable-Phenotype (%)” value [3] was 1%. The “Population Mitochondria Different-Phenotype (%)” value [3] was 6%, the “Population Mitotic Cells (%)” value [3] was 60% and the “Population Normal (%)” value [3] was 98%. The “Population Pyknosed Nuclei (%)” value [3] was 17%, the “Population Tubulin-Different-Phenotype (%)” value [3] was 31% and the “Total Cell Count” value [3] was 119. For the same compound, the “Population Apoptotic (%)” value [4] was 29%, the “Population Fragmented Nuclei (%)” value [4] was 17% and the “Population Healthy Nuclei (%)” value [4] was 45%. For the same compound, the “Population Hoechst High Intensity Objects (%)” value [4] was 6%, the “Population Membrane Permeable-Phenotype (%)” value [4] was 2% and the “Population Mitochondria Different-Phenotype (%)” value [4] was 10%. The “Population Mitotic Cells (%)” value [4] was 70%, the “Population Normal (%)” value [4] was 93% and the “Population Pyknosed Nuclei (%)” value [4] was 36%. For the same compound, the “Population Tubulin-Different-Phenotype (%)” value [4] was 57%, the “Total Cell Count” value [4] was 90 and the “Population Apoptotic (%)” value [5] was 20%. The “Population Fragmented Nuclei (%)” value [5] was 16%, the “Population Healthy Nuclei (%)” value [5] was 78% and the “Population Hoechst High Intensity Objects (%)” value [5] was 0%. The “Population Membrane Permeable-Phenotype (%)” value [5] was 0%, the “Population Mitochondria Different-Phenotype (%)” value [5] was 1% and the “Population Mitotic Cells (%)” value [5] was 80%. The “Population Normal (%)” value [5] was 100%, the “Population Pyknosed Nuclei (%)” value [5] was 4% and the “Population Tubulin-Different-Phenotype (%)” value [5] was 10%. The “Total Cell Count” value [5] was 102, the “Population Apoptotic (%)” value [6] was 52% and the “Population Fragmented Nuclei (%)” value [6] was 30%. For the same compound, the “Population Healthy Nuclei (%)” value [6] was 57%, the “Population Hoechst High Intensity Objects (%)” value [6] was 2% and the “Population Membrane Permeable-Phenotype (%)” value [6] was 1%. The “Population Mitochondria Different-Phenotype (%)” value [6] was 7%, the “Population Mitotic Cells (%)” value [6] was 47% and the “Population Normal (%)” value [6] was 97%. The “Population Pyknosed Nuclei (%)” value [6] was 12%, the “Population Tubulin-Different-Phenotype (%)” value [6] was 28% and the “Total Cell Count” value [6] was 161. For the same compound, the “Population Apoptotic (%)” value [7] was 50%, the “Population Fragmented Nuclei (%)” value [7] was 20% and the “Population Healthy Nuclei (%)” value [7] was 68%. The “Population Hoechst High Intensity Objects (%)” value [7] was 1%, the “Population Membrane Permeable-Phenotype (%)” value [7] was 0% and the “Population Mitochondria Different-Phenotype (%)” value [7] was 7%. The “Population Mitotic Cells (%)” value [7] was 50%, the “Population Normal (%)” value [7] was 98% and the “Population Pyknosed Nuclei (%)” value [7] was 11%. The “Population Tubulin-Different-Phenotype (%)” value [7] was 29%, the “Total Cell Count” value [7] was 122 and the “Population Apoptotic (%)” value [8] was 32%. The “Population Fragmented Nuclei (%)” value [8] was 26%, the “Population Healthy Nuclei (%)” value [8] was 41% and the “Population Mitochondria Different-Phenotype (%)” value [8] was 10%. For the same compound, the “Population Mitotic Cells (%)” value [8] was 67%, the “Population Pyknosed Nuclei (%)” value [8] was 31% and the “Population Tubulin-Different-Phenotype (%)” value [8] was 65%. For the same compound, the “Total Cell Count” value [8] was 98, the “Population Apoptotic (%)” value [9] was 44% and the “Population Fragmented Nuclei (%)” value [9] was 18%. For the same compound, the “Population Healthy Nuclei (%)” value [9] was 73%, the “Population Hoechst High Intensity Objects (%)” value [9] was 1% and the “Population Membrane Permeable-Phenotype (%)” value [9] was 1%. The “Population Mitochondria Different-Phenotype (%)” value [9] was 1%, the “Population Mitotic Cells (%)” value [9] was 55% and the “Population Normal (%)” value [9] was 98%. The “Population Pyknosed Nuclei (%)” value [9] was 8%, the “Population Tubulin-Different-Phenotype (%)” value [9] was 16% and the “Total Cell Count” value [9] was 112. For the same compound, the “Population Apoptotic (%)” value [10] was 60%, the “Population Fragmented Nuclei (%)” value [10] was 35% and the “Population Healthy Nuclei (%)” value [10] was 55%. The “Population Hoechst High Intensity Objects (%)” value [10] was 2%, the “Population Membrane Permeable-Phenotype (%)” value [10] was 5% and the “Population Mitochondria Different-Phenotype (%)” value [10] was 3%. For the same compound, the “Population Mitotic Cells (%)” value [10] was 40%, the “Population Normal (%)” value [10] was 97% and the “Population Tubulin-Different-Phenotype (%)” value [10] was 25%. The “Total Cell Count” value [10] was 171, the “Population Apoptotic (%)” value [11] was 23% and the “Population Fragmented Nuclei (%)” value [11] was 30%. The “Population Healthy Nuclei (%)” value [11] was 55%, the “Population Hoechst High Intensity Objects (%)” value [11] was 4% and the “Population Membrane Permeable-Phenotype (%)” value [11] was 2%. The “Population Mitochondria Different-Phenotype (%)” value [11] was 4%, the “Population Mitotic Cells (%)” value [11] was 76% and the “Population Normal (%)” value [11] was 95%. The “Population Pyknosed Nuclei (%)” value [11] was 13%, the “Population Tubulin-Different-Phenotype (%)” value [11] was 35% and the “Total Cell Count” value [11] was 133. The “Population Apoptotic (%)” value [12] was 39%, the “Population Fragmented Nuclei (%)” value [12] was 40% and the “Population Healthy Nuclei (%)” value [12] was 37%. The “Population Hoechst High Intensity Objects (%)” value [12] was 2%, the “Population Membrane Permeable-Phenotype (%)” value [12] was 0% and the “Population Mitochondria Different-Phenotype (%)” value [12] was 10%. The “Population Mitotic Cells (%)” value [12] was 60%, the “Population Normal (%)” value [12] was 97% and the “Population Pyknosed Nuclei (%)” value [12] was 22%. The “Population Tubulin-Different-Phenotype (%)” value [12] was 69% and the “Total Cell Count” value [12] was 107.
